# In ChEMBL document CHEMBL4477204, “Tetrahydroisoquinoline-Derived Urea and 2,5-Diketopiperazine Derivatives as Selective Antagonists of the Transient Receptor Potential Melastatin 8 (TRPM8) Channel Receptor and Antiprostate Cancer Agents” (J Med Chem, 2016):
# The source made the active and inactive calls. No cut-off for these calls is given here.
# Key:
# [1] = biological target: T1, Transient receptor potential cation channel subfamily V member 1 (Homo sapiens, UniProt Q8NER1); experiment: Antagonist activity at recombinant human TRPV1 expressed in HEK293 cells assessed as inhibition of capsaicin-induced intracellular calcium accumulation up to 10 uM […] preincubated for 5 mins followed by capsaicin addition by Fluo-4-AM probe-based spectrofluorimetric assay; type: cell-based
# Method in brief: (§1)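 HEK-293 cells stably expressing the listed TRP channel (human TRPV1; rat TRPM8, TRPA1, TRPV2, TRPV3 or TRPV4) were Fluo-4-AM loaded (4 µM, 1 h, 25 °C) and suspended in Tyrode's buffer pH 7.4. Compound was added 5 min before agonist: icilin 0.25 µM (TRPM8), capsaicin 0.1 µM (TRPV1), AITC 100 µM (TRPA1), LPC 3 µM (TRPV2), thymol 100 µM (TRPV3), 4α-PDD 1 µM (TRPV4). Agonist alone was taken as 100%. IC50 from sigmoidal fit, at least triplicate.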
# [2] = biological target: T1, Transient receptor potential cation channel subfamily V member 1; experiment: Antagonist activity at recombinant human TRPV1 expressed in HEK293 cells assessed as inhibition of capsaicin-induced intracellular calcium accumulation preincubated for 5 mins followed by capsaicin addition by Fluo-4-AM probe-based spectrofluorimetric assay; type: cell-based; method in brief: as §1
# [3] = biological target: T2, Transient receptor potential cation channel subfamily V member 2 (Rattus norvegicus, UniProt Q9WUD2); experiment: Antagonist activity at recombinant rat TRPV2 expressed in HEK293 cells assessed as inhibition of LPC-induced intracellular calcium accumulation preincubated for 5 mins followed by LPC addition by Fluo-4-AM probe-based spectrofluorimetric assay; type: cell-based; method in brief: as §1
# T2 sequence (Q9WUD2 whole entry): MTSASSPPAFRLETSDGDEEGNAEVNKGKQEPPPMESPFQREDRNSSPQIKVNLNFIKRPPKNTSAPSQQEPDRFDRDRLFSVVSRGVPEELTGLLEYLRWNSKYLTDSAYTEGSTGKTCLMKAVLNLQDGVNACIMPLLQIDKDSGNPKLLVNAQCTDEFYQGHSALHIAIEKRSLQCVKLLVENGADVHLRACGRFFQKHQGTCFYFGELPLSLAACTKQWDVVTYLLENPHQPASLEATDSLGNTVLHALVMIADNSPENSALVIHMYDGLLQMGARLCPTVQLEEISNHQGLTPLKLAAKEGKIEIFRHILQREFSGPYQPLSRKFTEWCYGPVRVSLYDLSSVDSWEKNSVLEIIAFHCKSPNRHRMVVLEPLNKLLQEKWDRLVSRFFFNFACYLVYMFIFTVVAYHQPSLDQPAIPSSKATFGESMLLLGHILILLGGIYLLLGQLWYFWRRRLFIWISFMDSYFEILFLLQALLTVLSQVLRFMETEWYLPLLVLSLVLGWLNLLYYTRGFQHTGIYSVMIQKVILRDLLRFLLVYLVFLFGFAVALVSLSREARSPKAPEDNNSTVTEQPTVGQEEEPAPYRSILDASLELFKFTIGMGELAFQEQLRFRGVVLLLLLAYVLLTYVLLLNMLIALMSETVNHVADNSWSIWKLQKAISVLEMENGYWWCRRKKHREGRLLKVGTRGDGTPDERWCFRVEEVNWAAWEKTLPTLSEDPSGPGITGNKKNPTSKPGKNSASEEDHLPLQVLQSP
# [4] = biological target: Transient receptor potential cation channel subfamily V member 4 (Rattus norvegicus, UniProt Q9ERZ8); experiment: Antagonist activity at recombinant rat TRPV4 expressed in HEK293 cells assessed as inhibition of 4alphaPDD-induced intracellular calcium accumulation preincubated for 5 mins followed by 4alphaPDD addition by Fluo-4-AM probe-based spectrofluorimetric assay; type: cell-based; method in brief: as §1
# [5] = in vitro; conditions: C57BL/6, mouse, liver microsomes
# [6] = biological target: T3, Heat sensitive channel TRPV3 (Rattus norvegicus, UniProt Q4QYD9); experiment: Antagonist activity at recombinant rat TRPV3 expressed in HEK293 cells assessed as inhibition of thymol-induced intracellular calcium accumulation preincubated for 5 mins followed by thymol addition by Fluo-4-AM probe-based spectrofluorimetric assay; type: cell-based; method in brief: as §1
# T3 sequence (Q4QYD9 whole entry): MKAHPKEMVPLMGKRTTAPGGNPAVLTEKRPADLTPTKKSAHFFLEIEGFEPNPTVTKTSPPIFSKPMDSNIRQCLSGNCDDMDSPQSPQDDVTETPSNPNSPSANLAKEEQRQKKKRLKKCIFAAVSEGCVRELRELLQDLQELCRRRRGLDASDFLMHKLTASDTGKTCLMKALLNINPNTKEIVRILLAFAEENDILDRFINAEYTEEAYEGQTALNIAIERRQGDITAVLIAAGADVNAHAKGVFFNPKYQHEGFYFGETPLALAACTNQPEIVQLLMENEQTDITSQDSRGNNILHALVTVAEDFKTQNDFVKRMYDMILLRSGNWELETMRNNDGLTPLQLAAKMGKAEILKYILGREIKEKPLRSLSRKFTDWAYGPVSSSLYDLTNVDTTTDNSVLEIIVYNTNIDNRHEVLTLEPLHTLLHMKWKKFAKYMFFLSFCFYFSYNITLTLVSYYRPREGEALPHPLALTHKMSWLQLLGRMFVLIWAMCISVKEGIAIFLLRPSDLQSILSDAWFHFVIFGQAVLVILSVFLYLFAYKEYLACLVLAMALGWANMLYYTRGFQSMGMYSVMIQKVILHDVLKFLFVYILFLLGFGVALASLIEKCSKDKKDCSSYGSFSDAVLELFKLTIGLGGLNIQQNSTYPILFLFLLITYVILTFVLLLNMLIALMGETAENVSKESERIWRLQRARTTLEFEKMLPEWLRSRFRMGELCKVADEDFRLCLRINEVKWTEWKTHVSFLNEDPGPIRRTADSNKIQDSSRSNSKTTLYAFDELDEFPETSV
# [7] = biological target: T4, Heat sensitive channel TRPV3 (Rattus norvegicus) (UniProt Q4QYD9); experiment: Antagonist activity at recombinant rat TRPV3 expressed in HEK293 cells assessed as inhibition of thymol-induced intracellular calcium accumulation up to 10 uM preincubated for 5 mins followed by thymol addition by Fluo-4-AM probe-based spectrofluorimetric assay; type: cell-based; method in brief: as §1
# T4 sequence (whole entry): T3 sequence (Q4QYD9 whole entry)
# [8] = Cytotoxicity against human PNT1A cells assessed as reduction in cell viability by measuring fluorescence gated cells at 10 uM after 72 hrs by CBNF assay (reference value: 94.1%); type: cell-based; conditions: read-out: Activity
# [9] = tested on: LNCaP; experiment: Cytotoxicity against human LNCAP cells assessed as reduction in cell viability by measuring fluorescence gated cells at 10 uM after 72 hrs by CBNF assay (reference value: 83.3%); type: functional
# [10] = tested on: CWR22R; experiment: Cytotoxicity against human 22Rv1 cells assessed as reduction in cell viability by measuring fluorescence gated cells at 10 uM after 72 hrs by CBNF assay (reference value: 81.3%); type: functional
# T1 sequence (Q8NER1 whole entry): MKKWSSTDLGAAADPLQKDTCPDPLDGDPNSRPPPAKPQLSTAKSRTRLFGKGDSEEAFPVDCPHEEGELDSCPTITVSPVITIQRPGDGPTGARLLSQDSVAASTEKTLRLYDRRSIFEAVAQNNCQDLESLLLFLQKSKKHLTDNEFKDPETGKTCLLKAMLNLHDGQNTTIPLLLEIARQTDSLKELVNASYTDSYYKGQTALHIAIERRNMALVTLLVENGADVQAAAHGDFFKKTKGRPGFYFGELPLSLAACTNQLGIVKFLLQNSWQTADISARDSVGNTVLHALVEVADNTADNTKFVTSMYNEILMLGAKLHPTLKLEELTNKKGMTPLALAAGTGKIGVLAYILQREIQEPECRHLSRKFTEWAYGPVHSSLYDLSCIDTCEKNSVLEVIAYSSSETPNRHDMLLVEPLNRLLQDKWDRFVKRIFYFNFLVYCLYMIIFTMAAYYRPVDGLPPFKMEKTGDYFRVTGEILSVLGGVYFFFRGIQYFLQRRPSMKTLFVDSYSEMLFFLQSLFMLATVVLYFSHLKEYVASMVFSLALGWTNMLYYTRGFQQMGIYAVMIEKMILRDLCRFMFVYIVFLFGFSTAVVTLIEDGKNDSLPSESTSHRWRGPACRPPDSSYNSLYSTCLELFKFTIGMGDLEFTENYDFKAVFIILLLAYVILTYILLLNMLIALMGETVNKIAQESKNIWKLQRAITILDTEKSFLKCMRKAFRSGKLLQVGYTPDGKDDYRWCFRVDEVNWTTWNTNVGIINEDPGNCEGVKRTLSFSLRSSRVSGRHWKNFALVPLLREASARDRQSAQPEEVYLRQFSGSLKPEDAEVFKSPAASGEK
# Chain of Transient receptor potential cation channel subfamily V member 4 (Q9ERZ8 whole entry): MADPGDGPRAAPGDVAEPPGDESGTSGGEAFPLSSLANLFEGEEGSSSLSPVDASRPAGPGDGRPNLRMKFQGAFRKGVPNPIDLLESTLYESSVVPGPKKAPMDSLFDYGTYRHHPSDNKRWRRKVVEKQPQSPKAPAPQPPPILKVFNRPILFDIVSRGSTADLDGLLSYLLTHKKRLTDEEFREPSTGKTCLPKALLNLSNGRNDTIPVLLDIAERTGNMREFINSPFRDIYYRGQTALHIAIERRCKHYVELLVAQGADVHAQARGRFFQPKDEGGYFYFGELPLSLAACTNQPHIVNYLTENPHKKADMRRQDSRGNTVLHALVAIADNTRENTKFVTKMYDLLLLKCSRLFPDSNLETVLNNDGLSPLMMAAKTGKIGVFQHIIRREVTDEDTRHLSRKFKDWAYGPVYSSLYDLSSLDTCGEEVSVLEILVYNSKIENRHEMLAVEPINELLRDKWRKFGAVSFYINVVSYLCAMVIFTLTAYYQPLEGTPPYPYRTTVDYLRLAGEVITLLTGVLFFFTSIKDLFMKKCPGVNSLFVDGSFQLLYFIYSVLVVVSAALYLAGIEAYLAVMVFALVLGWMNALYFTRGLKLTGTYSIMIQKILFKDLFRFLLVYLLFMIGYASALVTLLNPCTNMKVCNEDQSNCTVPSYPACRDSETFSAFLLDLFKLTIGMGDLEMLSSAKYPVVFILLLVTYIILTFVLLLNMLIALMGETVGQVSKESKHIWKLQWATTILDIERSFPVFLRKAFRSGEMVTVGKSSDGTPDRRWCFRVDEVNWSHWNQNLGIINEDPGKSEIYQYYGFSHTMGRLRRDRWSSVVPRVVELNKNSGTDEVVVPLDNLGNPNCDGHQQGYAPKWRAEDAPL
Compound,inhibition [1],IC50 [2],IC50 [3],IC50 [4],"CLint scaled at 1 h, 3 µM [5]",IC50 [6],inhibition [7],"viability at 72 h, 10 µM [8]",Activity [9],Activity [10]
COc1cc(/C=C2\NC(=O)[C@@H]3Cc4c(OC)c(C)c(OC)c(OC)c4[C@@H](c4ccccc4)N3C2=O)c(OC)c(C)c1OC,inactive,68.9 µM,12.4 µM,> 100 µM,15.6 mL/min/kg,34.3 µM,inactive,–,–,–
COc1cc2c(cc1OC)[C@H](c1ccccc1)N(C(=O)N1CCc3cc(OC)c(OC)cc3[C@@H]1c1ccccc1)CC2 (racemic),inactive,53 µM,51.9 µM,82.6 µM,–,> 100 µM,inactive,–,–,–
COc1cc2c(cc1OC)[C@H](c1ccc(F)cc1)N(C(=O)N1CCc3cc(OC)c(OC)cc3[C@@H]1c1ccc(F)cc1)CC2 (racemic),inactive,68.5 µM,94.3 µM,96.2 µM,75.2 mL/min/kg,72.9 µM,inactive,92.7%,54.4%,82.2%
COc1cc2c(cc1OC)[C@H](c1ccc(Cl)cc1)N(C(=O)N1CCc3cc(OC)c(OC)cc3[C@@H]1c1ccc(Cl)cc1)CC2 (racemic),inactive,49.7 µM,54.9 µM,81.5 µM,–,> 100 µM,inactive,–,–,–
